Measured values from ChEMBL document CHEMBL5038577, “First-Time Disclosure of CVN424, a Potent and Selective GPR6 Inverse Agonist for the Treatment of Parkinson's Disease: Discovery, Pharmacological Validation, and Identification of a Clinical Candidate” (J Med Chem, 2021).
Active and inactive are the calls of the source. The rule behind the calls is not given here.

Assays:
[1] = molecular target: hERG (KCNH2) (Homo sapiens, UniProt Q12809); assay: Inhibition of human ERG at 10 uM relative to control; format: toxicity
[2] = species on record: Homo sapiens; assay: Selectivity for human GPR6 over human GRP3 assessed as fold change
[3] = molecular target: Cytochrome P450 2D6 (Homo sapiens, UniProt P10635); assay: Inhibition of CYP2D6 (unknown origin); format: ADME
[4] = species on record: Homo sapiens; assay: Selectivity for human GPR6 over human GRP12 assessed as fold change
[5] = molecular target: T1, G-protein coupled receptor 6 (Homo sapiens, UniProt P46095); assay: Inverse agonist activity at human GPR6 expressed in CHO-K1 cells assessed as modulation of cAMP level incubated for 20 hrs by TR-FRET assay; format: functional, cell-based
How it was run: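 T-REx-CHO-K1 cells stably carrying tetracycline-inducible human GPR6 were induced with 2.0 μg/mL doxycycline for 20 h at 37 °C. No agonist was added, since receptor constitutive activity is used. Compound in Krebs Ringer's buffer with 0.5% fatty acid free BSA for 45 min at 37 °C. cAMP read by Eu-cAMP tracer/ULight anti-cAMP antibody TR-FRET. Four-parameter logistic fit; EC50 is the mean of ≥2 experiments, triplicate concentrations.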

[6] = Permeability of compound across apical to basolateral side in pig LLC-PK1 cells expressing MDR1; format: ADME, cell-based, Sus scrofa; conditions: read-out: permeability
[7] = Lipophilicity, log D of compound; format: physicochemical; conditions: octanol/water
[8] = molecular target: P-gp (MDR1, ABCB1) (Homo sapiens, UniProt P08183); assay: Substrate activity at P-gp (unknown origin) transfected in pig LLC-PK1 cells expressing MDR1 gene assessed as efflux ratio; format: ADME, cell-based
[9] = Intrinsic clearance in human hepatocytes; format: ADME, cell-based, Hepatocyte; conditions: read-out: CLH
[10] = molecular target: T1, G-protein coupled receptor 6; assay: Displacement of 3H-RL338 from human GPR6 expressed in T-REx-CHO-GPR6 cells assessed as inhibition constant by competition binding assay; format: cell-based
How it was run: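 Competition filtration binding on membranes from doxycycline-inducible T-REx-CHO cells expressing human GPR6 (15 μg/well). Tracer is 3H-RL-338, and test compound top concentration is 5 μM final. Buffer: 50 mM Tris pH 7.4, 50 mM NaCl, 6 mM MgCl2, 0.1% fatty acid free BSA, protease inhibitors. Incubated 2 h at room temperature, filtered, washed cold, scintillation counted. IC50 comes from a four-parameter fit; Ki by Cheng–Prusoff using the 3H-RL-338 Kd (2.4 or 5 nM, by batch).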

[11] = molecular target: Voltage-gated inwardly rectifying potassium channel KCNH2 (Homo sapiens, UniProt Q12809); assay: Inhibition of human ERG; format: toxicity
[12] = Unbound intrinsic clearance in human hepatocytes; format: ADME, cell-based, Hepatocyte
[13] = Intrinsic clearance in human liver microsomes; format: ADME, Microsome; conditions: read-out: CLH
[14] = molecular target: T1, G-protein coupled receptor 6; assay: Inverse agonist activity at human GPR6 expressed in CHO-K1 cells assessed as modulation of cAMP level incubated for 20 hrs by TR-FRET assay relative to control; format: functional, cell-based; conditions: filed as inverse agonist
How it was run: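 T-REx-CHO-K1 cells stably carrying tetracycline-inducible human GPR6 were induced with 2.0 μg/mL doxycycline for 20 h at 37 °C. Constitutive activity was measured with no agonist. Compound in Krebs Ringer's buffer with 0.5% fatty-acid-free BSA was added for 45 min at 37 °C. Eu-cAMP tracer (10 min) and ULight anti-cAMP antibody (1 h, RT) followed for TR-FRET. Four-parameter logistic fit; ≥2 experiments, triplicate.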

[15] = system: Rattus norvegicus; assay: Reversal of haloperidol-induced catalepsy in Sprague-Dawley rat assessed as reduction in catalepsy at 0.6 mg/kg, ip measured after 120 min; format: functional, organism-based
How it was run: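 Positive-control arm in male Sprague-Dawley rats (n = 9–10/group): A2A antagonist KW6002 at 0.6 mg/kg i.p., given together with haloperidol 1 mg/kg i.p. Bar test at 120 min: bar 6' high, up to 60 s, mean of three trials.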

[16] = system: Mus musculus; assay: Reversal of haloperidol-induced catalepsy in GPR6 knock out mouse assessed as reduction in catalepsy at 0.3 mg/kg, ip measured after 120 min; format: functional, organism-based
How it was run: (§1)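 Wild-type C57BL/6J and GPR6 knock-out male mice (n = 6/group): KW6002 at 0.3 mg/kg i.p. given with haloperidol 1 mg/kg i.p. Bar test at 120 min: bar 2' high, maximum 60 s, three trials averaged.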

[17] = system: Mus musculus; assay: Reversal of haloperidol-induced catalepsy in C57BL/6 mouse assessed as reduction in catalepsy at 0.3 mg/kg, ip measured after 120 min; format: functional, organism-based; how it was run: as §1
[18] = system: Rattus norvegicus; assay: Reversal of haloperidol-induced catalepsy in Sprague-Dawley rat assessed as reduction in catalepsy at 0.1 to 30 mg/kg, sc measured after 120 min; format: functional, organism-based; conditions: dose 0.1-30 mg/kg
How it was run: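 Male Sprague-Dawley rats (n = 9–10/group) received haloperidol 1 mg/kg i.p. together with vehicle (10% DMSO, 0.5% methylcellulose) or compound at 0.1–30 mg/kg s.c. Bar test at 120 min: front paws placed on a bar 6' high, time recorded up to 60 s. Three trials were averaged.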

[19] = system: Mus musculus; assay: Reversal of haloperidol-induced catalepsy in GPR6 knock out mouse assessed as reduction in catalepsy at 30 mg/kg, sc measured after 120 min; format: functional, organism-based
How it was run: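 Male GPR6 knock-out mice (n = 6/group) received haloperidol 1 mg/kg i.p. with vehicle (10% DMSO, 0.5% methylcellulose) or compound 30 mg/kg s.c. at the same time. Bar test at 120 min: bar 2' high, up to 60 s, average of three trials.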

Chain of Cytochrome P450 2D6 (P10635 whole entry): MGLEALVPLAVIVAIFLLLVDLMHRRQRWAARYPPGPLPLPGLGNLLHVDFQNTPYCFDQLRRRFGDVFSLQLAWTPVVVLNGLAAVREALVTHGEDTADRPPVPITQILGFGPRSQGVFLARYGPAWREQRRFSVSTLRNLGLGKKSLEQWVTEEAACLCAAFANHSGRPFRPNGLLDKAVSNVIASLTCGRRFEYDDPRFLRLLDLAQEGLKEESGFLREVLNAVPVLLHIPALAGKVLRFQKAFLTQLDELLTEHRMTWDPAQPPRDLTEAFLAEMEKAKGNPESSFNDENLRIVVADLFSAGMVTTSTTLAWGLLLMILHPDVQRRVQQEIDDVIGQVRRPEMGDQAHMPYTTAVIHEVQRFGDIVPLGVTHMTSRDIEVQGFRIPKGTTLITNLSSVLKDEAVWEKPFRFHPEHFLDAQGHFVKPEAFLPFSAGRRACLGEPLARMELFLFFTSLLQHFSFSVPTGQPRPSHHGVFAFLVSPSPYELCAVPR
Chain of hERG (KCNH2) (Q12809 whole entry): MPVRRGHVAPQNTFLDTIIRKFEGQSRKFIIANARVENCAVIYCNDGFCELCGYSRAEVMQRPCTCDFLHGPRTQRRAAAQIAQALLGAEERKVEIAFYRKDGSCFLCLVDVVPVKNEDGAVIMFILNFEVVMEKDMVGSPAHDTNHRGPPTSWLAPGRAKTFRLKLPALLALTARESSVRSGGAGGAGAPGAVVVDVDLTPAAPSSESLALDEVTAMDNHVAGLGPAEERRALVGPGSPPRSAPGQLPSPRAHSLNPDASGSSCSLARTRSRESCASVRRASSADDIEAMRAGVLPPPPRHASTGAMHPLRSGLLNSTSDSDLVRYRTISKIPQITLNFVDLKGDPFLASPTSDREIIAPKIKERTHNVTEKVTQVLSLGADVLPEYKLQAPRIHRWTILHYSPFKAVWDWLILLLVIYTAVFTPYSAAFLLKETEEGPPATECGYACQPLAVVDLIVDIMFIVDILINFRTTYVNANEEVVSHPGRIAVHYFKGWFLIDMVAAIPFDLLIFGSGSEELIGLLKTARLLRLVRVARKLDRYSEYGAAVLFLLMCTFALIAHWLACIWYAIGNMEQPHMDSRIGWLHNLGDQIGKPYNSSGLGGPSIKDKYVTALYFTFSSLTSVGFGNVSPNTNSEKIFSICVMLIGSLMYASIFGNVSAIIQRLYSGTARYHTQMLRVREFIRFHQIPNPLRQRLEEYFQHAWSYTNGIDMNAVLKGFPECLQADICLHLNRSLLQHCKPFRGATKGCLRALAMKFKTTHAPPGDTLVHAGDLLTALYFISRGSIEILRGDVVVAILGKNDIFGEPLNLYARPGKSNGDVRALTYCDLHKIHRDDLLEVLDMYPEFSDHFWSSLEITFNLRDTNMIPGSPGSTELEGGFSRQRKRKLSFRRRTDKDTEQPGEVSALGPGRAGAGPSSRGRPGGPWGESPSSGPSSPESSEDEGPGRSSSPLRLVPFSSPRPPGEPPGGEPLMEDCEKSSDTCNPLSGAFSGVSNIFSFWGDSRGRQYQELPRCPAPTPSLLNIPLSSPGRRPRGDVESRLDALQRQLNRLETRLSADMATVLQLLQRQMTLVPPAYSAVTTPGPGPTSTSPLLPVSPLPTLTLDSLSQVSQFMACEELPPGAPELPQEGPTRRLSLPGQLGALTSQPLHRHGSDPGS
T1 sequence (P46095 whole entry): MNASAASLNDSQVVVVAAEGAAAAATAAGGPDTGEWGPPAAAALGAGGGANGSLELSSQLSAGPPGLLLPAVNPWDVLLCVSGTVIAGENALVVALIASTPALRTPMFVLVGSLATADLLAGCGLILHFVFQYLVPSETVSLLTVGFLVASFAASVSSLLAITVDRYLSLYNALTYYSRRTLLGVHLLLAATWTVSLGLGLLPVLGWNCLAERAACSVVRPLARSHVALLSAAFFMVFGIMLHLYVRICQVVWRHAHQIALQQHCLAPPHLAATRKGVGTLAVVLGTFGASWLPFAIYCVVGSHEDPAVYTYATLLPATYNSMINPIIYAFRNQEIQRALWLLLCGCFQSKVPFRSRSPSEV
Chain of P-gp (MDR1, ABCB1) (P08183 whole entry): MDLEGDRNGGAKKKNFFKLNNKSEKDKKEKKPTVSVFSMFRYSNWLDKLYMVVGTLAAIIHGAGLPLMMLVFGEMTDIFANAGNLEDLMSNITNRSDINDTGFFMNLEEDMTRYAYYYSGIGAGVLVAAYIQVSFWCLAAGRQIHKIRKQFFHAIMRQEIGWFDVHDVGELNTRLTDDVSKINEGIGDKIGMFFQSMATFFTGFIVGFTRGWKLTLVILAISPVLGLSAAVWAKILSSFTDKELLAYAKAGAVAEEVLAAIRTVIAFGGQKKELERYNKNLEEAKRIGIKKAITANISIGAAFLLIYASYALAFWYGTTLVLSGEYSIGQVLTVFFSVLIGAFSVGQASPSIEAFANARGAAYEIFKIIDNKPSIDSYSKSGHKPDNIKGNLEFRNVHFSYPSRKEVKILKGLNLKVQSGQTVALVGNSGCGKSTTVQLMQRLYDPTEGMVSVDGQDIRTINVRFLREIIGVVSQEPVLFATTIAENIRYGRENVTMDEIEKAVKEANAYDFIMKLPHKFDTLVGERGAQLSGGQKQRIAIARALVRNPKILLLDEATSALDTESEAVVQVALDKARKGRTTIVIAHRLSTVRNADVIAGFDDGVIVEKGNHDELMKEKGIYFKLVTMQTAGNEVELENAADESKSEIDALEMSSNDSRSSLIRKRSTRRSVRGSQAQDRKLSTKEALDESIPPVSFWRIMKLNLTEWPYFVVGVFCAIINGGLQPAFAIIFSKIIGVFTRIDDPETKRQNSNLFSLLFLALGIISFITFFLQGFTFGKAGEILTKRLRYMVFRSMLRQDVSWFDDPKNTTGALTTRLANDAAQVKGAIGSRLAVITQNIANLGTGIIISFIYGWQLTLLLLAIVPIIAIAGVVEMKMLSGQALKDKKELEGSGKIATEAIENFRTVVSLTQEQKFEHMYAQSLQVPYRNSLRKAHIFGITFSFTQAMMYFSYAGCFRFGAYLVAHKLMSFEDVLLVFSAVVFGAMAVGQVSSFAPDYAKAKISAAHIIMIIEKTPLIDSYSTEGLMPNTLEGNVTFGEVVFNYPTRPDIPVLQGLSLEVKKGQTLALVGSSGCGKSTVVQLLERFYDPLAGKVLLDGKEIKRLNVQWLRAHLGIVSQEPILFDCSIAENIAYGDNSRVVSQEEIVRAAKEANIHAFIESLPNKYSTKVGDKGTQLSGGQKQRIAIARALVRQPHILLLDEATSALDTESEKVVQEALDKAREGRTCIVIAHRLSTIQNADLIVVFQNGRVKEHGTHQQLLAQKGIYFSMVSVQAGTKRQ
Chain of Voltage-gated inwardly rectifying potassium channel KCNH2 (Q12809 whole entry): as the sequence (Q12809 whole entry) above

| fold change (FC) [2] | IC50 [3] [nM] | fold change (FC) [4] | EC50 [5] [nM] | Emax [14] [%] | Structure (SMILES) | inhibition at 10 µM [1] [%] | other results |
| --- | --- | --- | --- | --- | --- | --- | --- |
| 19 | 3980 | 47 | 61000 | – | Cc1cc2nc(N3CCC(Oc4ccc(F)cc4F)CC3)c(NC(C)C)nc2cn1 | 71 | – |
| 9 | – | 14 | 21 | – | CC(C)Nc1nc2ccncc2nc1N1CCN(Cc2ccc(F)cc2F)CC1 | – | – |
| 20 | > 10000 | 16 | 30 | – | CCC(=O)N1CCc2nc(N3CCN(Cc4ccc(F)cc4F)CC3)c(NC(C)C)nc2C1 | – | – |
| 6 | – | 13 | 55 | – | CC(C)Nc1nc2cc(C#N)ncc2nc1N1CCC(Oc2ccc(F)cc2F)CC1 | – | – |
| 21 | > 10000 | 69 | 89 | – | CC(C)Nc1nc2c(nc1N1CCC(Oc3ccc(F)cc3F)CC1)CCN(C)C2 | 36 | – |
| 13 | 6310 | 27 | 16 | – | Cc1cc2nc(NC(C)C)c(N3CCC(Oc4ccc(F)cc4F)CC3)nc2cn1 | 75 | – |
| 19 | 6310 | 105 | 95 | – | Cc1cc2nc(N3CCC(Oc4ccc(F)cc4F)CC3)c(NC3CC3)nc2cn1 | – | – |
| – | – | – | 38000 | – | CC(=O)N1CCc2nc(N3CCC(Oc4ccc(F)cc4F)CC3)c(N[C@@H]3CCOC3)nc2C1 | – | Papp A→B [6]: 17 ×10⁻⁶ cm/s; logD [7]: 3.6; efflux ratio [8]: 0.7; CLint scaled [9]: 48 mL/min/kg; Ki [10]: 9.4 nM; IC50 [11]: 3500 nM; fraction unbound [12]: 0.51; CLint scaled [13]: 62 mL/min/kg |
| – | – | – | 2100 | 89 | Clc1ccc(Cl)c(CN2CCN(c3nc4ccccc4nc3NC3CC3)CC2)c1 | – | – |
| – | – | – | 53 | 110 | Clc1ccc(Cl)c(CN2CCN(c3nc4cnccc4nc3NC3CC3)CC2)c1 | – | – |
| – | – | – | 43000 | 73 | Cc1cccc(CN2CCN(c3nc4nonc4nc3NC3CC3)CC2)c1 | – | – |
| – | – | – | 55 | 102 | Clc1ccc(Cl)c(CN2CCN(c3nc4ccncc4nc3NC3CC3)CC2)c1 | – | – |
| – | – | – | 4100 | 90 | COc1ccc2nc(N3CCN(Cc4cc(Cl)ccc4Cl)CC3)c(NC3CC3)nc2c1 | – | – |
| 14 | 3980 | 78 | 29 | – | Cc1cc2nc(NC3CC3)c(N3CCN(Cc4ccc(F)cc4F)CC3)nc2cn1 | 23 | – |
| – | – | – | – | – | CCn1c(=O)c2c(nc(/C=C/c3ccc(OC)c(OC)c3)n2C)n(CC)c1=O | – | Activity [15]: Active; Activity [16]: Active; Activity [17]: Active |
| 21 | 50.1 | 80 | 39 | – | Fc1ccc(CN2CCN(c3nc4cnccc4nc3NC3CC3)CC2)c(F)c1 | 40 | Papp A→B [6]: 16 ×10⁻⁶ cm/s; efflux ratio [8]: 0.5; Ki [10]: 7 nM; Activity [18]: Dose-Dependent Effect; Activity [19]: inactive |
| – | 126 | – | 151 | – | Fc1ccc(F)c(CN2CCN(c3nc4cnccc4nc3NC3CC3)CC2)c1 | 40 | – |
| 5 | 3980 | 19 | 51000 | – | Cc1cc2nc(NC(C)C)c(N3CCN(Cc4ccc(F)cc4F)CC3)nc2cn1 | 13 | – |
| – | – | – | 1200 | 90 | Fc1ccc2nc(N3CCN(Cc4cc(Cl)ccc4Cl)CC3)c(NC3CC3)nc2c1 | – | – |
| – | – | – | 16000 | 90 | Cc1ccc2nc(N3CCN(Cc4cc(Cl)ccc4Cl)CC3)c(NC3CC3)nc2c1 | – | – |
| 638 | – | 15 | 29 | – | Fc1ccc(Cl)cc1CN1CCN(c2nc3cnccc3nc2NC2CC2)CC1 | – | – |
| – | – | – | 90 | 105 | CN(C)C(=O)c1ccc2nc(NC3CC3)c(N3CCN(Cc4cc(Cl)ccc4Cl)CC3)nc2c1 | – | – |
| – | – | – | 14000 | 110 | Cc1cccc(CN2CCN(c3nc4ccccc4nc3NC3CC3)CC2)c1 | – | – |
| – | – | – | 174 | 107 | N#Cc1ccc2nc(N3CCN(Cc4cc(Cl)ccc4Cl)CC3)c(NC3CC3)nc2c1 | – | – |
| 19 | 6310 | 105 | 29 | – | Cc1cc2nc(NC3CC3)c(N3CCC(Oc4ccc(F)cc4F)CC3)nc2cn1 | 75 | – |
